Compound activity deposited in PubChem by The Scripps Research Institute Molecular Screening Center.
UHRF1 binding: UHRF1 methylated DNA binding inhibitors, primary screen, counter-screen for MBD2 inhibitor project, biochemical, TR-FRET, human UHRF1, single concentration. E3 ubiquitin-protein ligase UHRF1 (Homo sapiens), Q96T88. UHRF1 binding to methylated oligo. inhibition, % at 4.4 µM. 370,000 tested, 0.75% active. AID 687016, 2013; in the data active means inhibition above about 21%;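 further: UHRF1 SRA domain binding a hemimethylated CpG hairpin DNA probe; 0% = median of test compound wells and 100% = reference inhibitor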
LEDGF integ inh: blockers of LEDGF/p75-dependent integrase strand transfer – biochemical, TR-FRET, high throughput, primary screen; TR-FRET IN-LEDGF/p75 DNA integration, Eu/Cy5; 370,000 tested, 0.64% active; inhibition, % at 3.7 µM; HIV-1 integrase (with human LEDGF/p75);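 active means inhibition above the screen-wide mean plus 3 SD, cut at about 13% in these data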;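 further: signal is the Cy5 over europium emission ratio at 671 and 618 nm; 0% = plate median of compound wells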
MBD2 inh: inhibitors of MBD2 binding to methylated DNA, primary screen, biochemical, TR-FRET, DNA-binding domain, human; AID 686964, 2013; Methyl-CpG-binding domain protein 2 (Homo sapiens), Q9UBB5; 370,000 tested, 0.31% active; MBD2 binding to methylated oligonucleotide; inhibition, % at 4.4 µM; in the data active means inhibition above about 13%
TDP2 absorb: human TDP2 enzyme inhibitors, primary screen, biochemical, epi absorbance, recombinant enzyme | 370,000 tested, 0.34% active | inhibition, % at 12.8 µM | AID 720702, 2013 | T5PNP hydrolysis, p-nitrophenol absorbance 415 nm;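 active means inhibition above the mean of all tested compounds plus 3 SD, set per campaign, cut at about 25% in these data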;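 further: 0% = DMSO with enzyme and 100% = buffer with substrate but no TDP2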
Target sequence (O95551 whole entry, looked up): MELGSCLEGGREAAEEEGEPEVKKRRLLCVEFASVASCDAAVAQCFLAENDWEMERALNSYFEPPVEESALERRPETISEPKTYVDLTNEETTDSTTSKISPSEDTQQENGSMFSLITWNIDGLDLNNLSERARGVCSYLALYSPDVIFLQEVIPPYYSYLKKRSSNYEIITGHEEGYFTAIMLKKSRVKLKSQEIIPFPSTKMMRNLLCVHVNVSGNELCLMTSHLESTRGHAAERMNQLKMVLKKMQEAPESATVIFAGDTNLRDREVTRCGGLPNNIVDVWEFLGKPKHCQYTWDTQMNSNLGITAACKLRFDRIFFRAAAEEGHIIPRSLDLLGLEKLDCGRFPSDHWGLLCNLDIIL
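Evaluation: % inhibition relative to enzyme-containing and enzyme-free wells. Material: recombinant human TDP2. Benchmarks: enzyme-free and DMSO wells. Timing: enzyme reaction with compound for 2 h at 37 °C. Compound dosing: 12.8 µM only. Measured by: p-Nitrophenol epi absorbance. Reagent: T5PNP substrate at 5 mM, a TopII-DNA adduct mimic. Replication: single well per compound.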
The depositor's hits bear a star. Rows were chosen to be rich in hits. Some 1.6% of all compounds tested hit in one or more screens of this group.

SMILES	UHRF1 binding	LEDGF integ inh	MBD2 inh	TDP2 absorb
CCOC(=O)CC[C@H]1CC[C@]2(CCCN(C3CCCCC3)C2)O1	3	-1	-3	0
COc1ccccc1CCc1nnc(CCC(=O)NCCOc2cccnc2)o1	25*	3	4	9
Cc1cccc(N=Cc2[nH]c3ccc(Br)c(Cl)c3c2O)c1	-3	-1	-5	29*
Cn1c(NC(=O)/C=C\c2ccccc2)cc(=O)n(C)c1=O	26*	0	0	-12
CCCCN1C(=O)C(CC(=O)NCc2cccc3ccccc23)CC(C(=O)N2CCOCC2)=C1C (configuration not stated)	22*	-7	5	3
C[C@@H]1CN([C@@H](C)CO)C(=O)CCCn2cc(nn2)CO[C@H]1CN(C)C(=O)Nc1cccc(F)c1	0	0	-7	7
CCCCCCCCN1C(=O)N2Cc3cc(F)ccc3C2CS1(=O)=O (configuration not stated)	3	0	-3	-6
CC(C)NC(=O)c1c(CSc2ccccc2)noc1C(=O)NCc1ccccc1	22*	1	-2	-3
CCC(CO)Nc1cccc2c1S(=O)(=O)N(Cc1cn(Cc3cccc(C(F)(F)F)c3)nn1)Cc1ccccc1O2 (configuration not stated)	10	0	4	-4
CN(C(=S)NC(=O)C12CC3CC(CC(C3)C1)C2)c1ccc(O)cc1	6	15*	-9	19
CC(C)Oc1ccc(CCC(=O)N/N=C/c2ccncc2)cc1	27*	-3	0	-3
O=C(Nc1ccc(Nc2cccnc2)cc1)c1c[nH]c2ccccc12	-1	8	2	0
Cc1ccc(NC2CCCN(C(=O)c3cn4cc(Cl)ccc4n3)C2)cc1C (configuration not stated)	-4	2	2	0
CC1=CC(c2ccccc2)n2nnnc2N1 (configuration not stated)	35*	-1	1	-6
COc1ccc(C2(C(=O)Nc3ccc(S(=O)(=O)Nc4nc(C)cc(C)n4)cc3)CCCC2)cc1OC	43*	4	5	1
CCCCC[C@H](C)N1C[C@H](COCc2ccccc2)Oc2cc(N3CC[C@H](O)C3)ccc2S1(=O)=O	0	-1	2	-4
C[C@@H]1CN([C@H](C)CO)S(=O)(=O)c2ccc(Br)cc2O[C@H]1CN(C)C(=O)C1CC1	21*	-1	6	-7
C#CCOCCOCCOCCNc1nc(N2CCN(C(=O)CCCCCCCCCCNC(=O)[C@H](CO)n3cc(CCCSC)nn3)CC2)nc(N2CCN(C(=O)CCCCCCCCCCNC(=O)[C@H](CCCCN)n3cc(CCO)nn3)CC2)n1	25*	-2	-6	-4
CC(C)(C)NC(=O)C(c1cccnc1)N(C(=O)c1cnc[nH]1)c1ccc(C(C)(C)C)cc1 (configuration not stated)	-1	5	-4	4
O=C(C(=O)N1CCN(C(=O)Cc2ccccc2)CC1)c1cccc(C(F)(F)F)c1	58*	2	-6	5
COc1ccc(C(=O)Nc2ccc(O)c3ccccc23)cc1	9	9	-3	12
COC(=O)c1ccc(Cn2ccc3ccc(-c4ccc5ccn(C(=O)c6cccc(OC)c6)c5c4)cc32)cc1	-2	2	2	1
O=C(NCCCn1ccnc1)/C(=C/c1ccccc1)NC(=O)c1ccccc1	25*	-4	7	2
C[C@]12Cc3ccccc3C1CC1=N[C@@H](c3ccc(C(F)(F)F)cc3)O[C@@]13C[C@@H]2C(=O)N3Cc1ccncc1 (some centres not stated)	-2	-2	3	4
CN(CCO)c1cccc2c1S(=O)(=O)N(Cc1cn(Cc3ccc(Cl)cc3)nn1)Cc1ccccc1O2	3	-3	4	-4
CCCCCC(=O)NC1CCCCN(Cc2ccc(Cl)cc2)C1=O (configuration not stated)	2	-2	2	5
CC(C)c1ccc(S(=O)(=O)N2CCN(CCC(=O)Nc3ccc(N(C)C)cc3)CC2)cc1	23*	6	15*	-1
CC1(OC(=O)CCc2ccccc2)C(=O)C=C2C=C(c3ccc(C#N)cc3)N(Cc3ccco3)C=C2C1=O (configuration not stated)	14	17*	-2	-18
CSc1ccc(/C=C(\C#N)C(=O)NC2CCCCC2C)cc1 (configuration not stated)	5	-2	-4	0
Cc1cc(Br)cn2c(Cc3cccc(Cl)c3)c(-c3cccc(Cl)c3)nc12	16	0	9	3
